Screening results deposited in PubChem by several laboratories.
In the library only some 5.7% were active in any assay of this set; here they are far more common.
Calb FLC: C. albicans growth modulation with fluconazole; C. albicans CaCi-2 (fluconazole-resistant clinical isolate) + fluconazole, Alamar Blue growth, 48 h; growth inhibition, % (no concentration beside the values); hit rate 0.57% among 300,000;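 active = growth inhibition above about 58% in most replicates, limit read from the data, passing the limit was not always enough; inconclusive = exactly half the replicates above a set limit; inactive = most replicates below a set limit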;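 also: all wells also contain fluconazole at 8 µg/ml as a sub-toxic cotreatment; 0% = median of DMSO wells and 100% = median of geldanamycin control wells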
T cruzi repl: blocks replication of Trypanosoma cruzi; T. cruzi beta-gal in NIH3T3, luminescence, 90 h; hit rate 1.4% among 300,000; AID 1885; inhibition, % (test concentration not listed);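 active = mean inhibition across valid replicates above about 55%, limit read from the data; inconclusive = mean below that limit but half or more replicates reach it; inactive = mean below it, under half of replicates reach it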;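 also: signal also drops with host cell toxicity which is not excluded here; 0% = plate median of DMSO wells and 100% = zero luminescence signal; higher percent means less beta-gal luminescence so fewer parasites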
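System: mouse NIH/3T3 fibroblasts infected with β-gal-expressing T. cruzi Tulahuen C4 / Input: NIH/3T3 cells, 5,000 per well / Buffer or medium: Low-serum DMEM with 2% FBS / Probe or stimulus: 5000 reporter trypomastigotes per well / Schedule: ≥90 h infection period, 3 h prior cell attachment / Measured by: GalScreen luminescence, 60 min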
Beta cell apopt: beta cell apoptosis inhibition; INS-1E cytokine-induced death, ATP luminescence, 48 h; percent of positive-control rescue, neutral wells zero; protection from apoptosis, % (concentration not given with the values); hit rate 0.8% among 300,000;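 active = Every replicate reaches about 75%, or at least half do and their mean reaches it too, limit read from the data; inconclusive = At least half of replicates reach the limit but their mean does not; inactive = Under half of replicates reach the limit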;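 also: 0% = cytokine-treated negative control wells and 100% = positive control rescue; higher means more ATP so stronger rescue from cytokine killing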
Mdm2 MdmX PPI: disrupts the human Mdm2-MdmX interaction; SaOS-2 split-luciferase Mdm2/MdmX complementation, luminescence; inhibition, % at 8 µM; hit rate 3% among 330,000; AID 485346;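 active = inhibition of at least 50% at 8 µM in the primary screen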
SKKanGAS inh: blocks kanamycin growth of S. pyogenes SKKanGAS strain; BacTiter-Glo, 6 h; inhibition, % at 7.5 µM; hit rate 1.3% among 300,000;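 active = mean replicate score, as percent of positive control median, at least 50; inconclusive = mean below 50 but one replicate at or above 50; inactive = mean and every replicate below 50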;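 also: strain carries kanamycin resistance gene driven by streptokinase promoter and grows in 40 µg/ml kanamycin; loss of luminescence reflects streptokinase promoter inhibition or plain growth inhibition; 0% = median of DMSO wells and 100% = positive control at its reference dose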
CSC inhib: cancer stem cell inhibition | cancer stem cell-like cells viability, luminescence | hit rate 1.1% among 300,000 | inhibition, % at 7.5 µM; in the data active = inhibition above about 75%; inconclusive = no clear call, values can overlap the other calls; tested in HMLE shEcad cells
Numbers without * were called inactive; ? = inconclusive; / = no result given.

SMILES | Calb FLC | T cruzi repl | Beta cell apopt | Mdm2 MdmX PPI | SKKanGAS inh | CSC inhib
Cc1cccc(/C=C2/S/C(=N/N=C3\CC4CCC3(C)C4(C)C)NC2=O)c1 (configuration not stated) | -7 | / | 6 | 35 | 125* | -8
CC(C)(C)c1cc(C(=O)NNc2ccc(OC(F)(F)F)cc2)n(Cc2ccccc2)n1 | 81* | 39 | 6 | 15 | 11 | 78*
C=CS(=O)(=O)c1sc(Cl)c(N2CCOCC2)c1[N+](=O)[O-] | 3 | 55* | / | / | 1 | /
Cc1nc(N/N=C/c2ccccn2)sc1C | / | / | 110* | / | / | 70
NS(=O)(=O)c1ccc(Cc2ncc(C(F)(F)F)cc2Cl)s1 | 5 | 5 | 1 | -15 | 1 | -18
O=C(Nc1ccon1)C12CC3CC(C1)CC(n1cnc([N+](=O)[O-])n1)(C3)C2 | -9 | 59* | -1 | -18 | 15 | /
CCN(CC)CCn1c(-c2ccc(C)cc2)nc(=S)c2c1CC(C)(C)OC2 | -3 | / | -1 | 15 | -3 | -8
Cc1ccc(C)c(OCCCCN2CCNCC2)c1C | -17 | 13 | 2 | -23 | -15 | 129*
O=C(Nc1ccc(OC(F)F)cc1)c1ncc(Cl)c(Cl)c1Cl | 4 | -21 | 4 | 4 | 12 | 13
CC(=O)c1c(C)[nH]c(C(=O)OCC(=O)N2CC(C)OC(C)C2)c1C (configuration not stated) | 1 | -6 | -7 | 15 | 6 | -1
Clc1cccc(Nc2nc(-c3cccnc3)cs2)c1 | 28 | 59* | 3 | -108 | -24 | 17
Cn1c(=O)[nH]c(=O)c2c1nc(N1CCCCC1)n2CCSc1nc2ccccc2o1 | 0 | 6 | 4 | 2 | -1 | 9
Cc1cc2ccccn2c1C(=O)c1cc([N+](=O)[O-])cc([N+](=O)[O-])c1 | 42 | 65* | 11 | -6 | 3 | -5
CC(=O)Nc1ccc(NC(=O)CSc2nc(N)c(NC(=O)c3ccccc3F)c(=O)[nH]2)cc1 | 4 | 2 | 0 | 24 | -2 | 1
COc1ccc(C2/C=C\CN(C(=O)Nc3ccc(C(F)(F)F)cc3)CC(=O)N2Cc2ccc(F)cc2)cc1 (configuration not stated) | -7 | 34 | 81* | 27 | 44 | -5
Cc1ccc(C(O)(C(=O)NN(C(=O)c2ccccc2)c2ccccc2)c2ccc(C)cc2)cc1 | 10 | 7 | / | -6 | 11 | 7
O=C(N/N=C/c1ccc([N+](=O)[O-])o1)C1CC1 | 1 | 73* | 8 | 12 | 13 | /
O=C(Nc1cccc(S(=O)(=O)N2CCOCC2)c1)c1cn(-c2ccccc2)nc1-c1ccc(F)cc1 | 0 | 57* | 14 | 13 | -8 | 22
Cc1c(C)n(CCc2ccccc2)c2ncnc(NCCCN(C)C)c12 | -4 | 31 | 3 | 22 | -5 | 76*
COc1ccc(/C=N/Nc2nc3ccccc3[nH]2)c(OC)c1OC | -3 | -5 | 34 | 22 | 2 | 3
CCOc1ccc(CCNC(=O)COC(=O)CNS(=O)(=O)c2ccc(NC(C)=O)cc2)cc1OCC | -9 | 0 | -2 | -1 | 6 | -7
CCN(CC)CCN(C(=O)C1CCCCC1)c1nc2cc3c(cc2s1)OCO3 | -13 | 61* | -1 | 14 | 35 | 8
Cc1noc(C)c1C(=O)OCC(=O)NCc1ccc(Cl)cc1 | / | / | -1 | -3 | / | /
COCc1ccc(C(=O)N2CCCC(Nc3ccc4c(c3)OCCO4)C2)o1 (configuration not stated) | -2 | 3 | -1 | 26 | -4 | -5
COc1ccccc1NS(=O)(=O)c1cc(NC(=O)c2cccs2)ccc1N1CCCCC1 | 8 | 59* | 7 | 9 | 4 | -22
SMILES | Calb FLC | T cruzi repl | Beta cell apopt | Mdm2 MdmX PPI | SKKanGAS inh | CSC inhib
O=[N+]([O-])c1ccc(Nc2nc(N/N=C/c3cccc(F)c3)nc(N3CCCC3)n2)cc1 | -3 | 33 | 24 | 43 | 30 | -2
COc1ccc(Sc2ccc(NC(=O)c3ccccc3Cl)cc2C#N)cc1 | 3 | 20 | / | 47 | 52* | 68
COc1ccc(/C=C/C(=O)c2ccncc2)c2ccccc12 | 35 | -27 | 100* | 35 | 2 | 176*
O=C(NCc1cccnc1)c1ccc(Cn2c(=S)[nH]c3ccc(Br)cc3c2=O)cc1 | -4 | 12 | 98* | 17 | 17 | 4
O=C(CC(=O)c1cccc([N+](=O)[O-])c1)Nc1ccccc1Cl | 103* | -23 | 1 | 1 | 3 | -6
CCCCCCCOC(=O)C1=C(C)Nc2ncnn2C1c1cccs1 (configuration not stated) | 14 | -15 | 24 | 37 | 37 | -4
Cc1cccc(CN(C)CCc2ccccn2)c1 | 17 | 61* | -5 | -30 | 6 | -1
C=CCNC(=O)NC(=O)COC(=O)[C@H](C)NS(=O)(=O)c1c(C)c(C)cc(C)c1C | -3 | -4 | -2 | 2 | -10 | 5
CCOc1ccc(-c2nc(CN3CCCCC3CCn3cccn3)c(C)o2)cc1 (configuration not stated) | -7 | 11 | -2 | -9 | -3 | -11
CCc1ccc(-c2cn3c(n2)SCC3)cc1 | 7 | -1 | -4 | -62 | 14 | -5
O=C(CCc1c[nH]c2ccccc12)NCCc1ccc(O)cc1 | 2 | -3 | -7 | 19 | -2 | 0
CC(=O)Nc1nc(-c2cccc3ccccc23)cs1 | 0 | 57* | -4 | 14 | 0 | -9
COc1ccc(Sc2nc(-c3ccccc3)ncc2C(=O)O)cc1 | 60 | -26 | -1 | 26 | / | -3
Cc1ccc(-c2nc3c(c(=O)c4ccccc4n3C)c(=O)n2-c2ccc(F)cc2)cc1 | 12 | -14 | 4 | 14 | 24 | -4
Cc1ccc(-c2cc(-c3ccc(C)o3)nc(N)c2C#N)cc1 | 5 | 17 | -8 | 0 | 6 | 2
CCN(CC)c1ccc(N=Cc2ccc(N(CC)CC)cc2O)cc1 | 78* | 74* | 63 | 15 | 8 | 11
O=C(Nc1ccc(N2CCCCC2)c(Cl)c1)c1ccc(N2CCOCC2)c([N+](=O)[O-])c1 | 40 | 62* | 31 | 39 | 6 | 51
COc1ccc(C2C3=C(CC(C)(C)CC3=O)Oc3ncn(CC(C)C)c(=N)c32)cc1 (configuration not stated) | -13 | 13 | 6 | 14 | 1 | 23
CC1CCN(c2c([N+](=O)[O-])nn(-c3ccc4c(c3)OCCO4)[n+]2[O-])CC1 | -13 | 62* | / | 6 | 2 | -2
CCC(CC)=C(C#N)C(=O)NC1CCCCC1 | -5 | 8 | 6 | -39 | 3 | -9
CC1=C(C(=O)c2ccccc2)C(c2cn(-c3ccccc3)nc2-c2ccc(Cl)cc2)NC(=S)N1 (configuration not stated) | -10 | 60* | -1 | 23 | 17 | -12
Cc1c(NC(=O)C(C)OC(=O)c2sc3ccccc3c2Cl)c(=O)n(-c2ccccc2)n1C (configuration not stated) | 32 | -18 | / | -6 | -13 | -17
CN(Cc1ccc(Br)s1)C(=O)CNC(=O)c1ccc2c(c1)OCO2 | / | / | -1 | 5 | / | 8
COc1ccc(-c2cc(C(F)(F)F)c3c(n2)sc2c(O)cc(=O)[nH]c23)c(OC)c1 | 0 | -38 | 5 | -7 | 55* | 52
COc1cccc(OC)c1C(=O)Nc1cccc(-c2ccc(N3CCOCC3)nn2)c1 | -5 | -9 | 5 | 5 | 3 | -10
